Legend:
[1] = molecular target: Acetylcholinesterase (Electrophorus electricus, UniProt O42275); test: Inhibition of electric eel AChE using acetylthiocholine iodide as substrate preincubated for 5 mins followed by substrate addition measured at 1 to 3 mins time interval by Ellman's method
[2] = molecular target: Cholinesterase (Equus caballus, UniProt P81908); test: Inhibition of equine serum BuChE using S-butyrylthiocholine iodide as substrate preincubated for 5 mins followed by substrate addition measured at 1 to 3 mins time interval by Ellman's method; format: ADME
Chain of Cholinesterase (P81908 whole entry): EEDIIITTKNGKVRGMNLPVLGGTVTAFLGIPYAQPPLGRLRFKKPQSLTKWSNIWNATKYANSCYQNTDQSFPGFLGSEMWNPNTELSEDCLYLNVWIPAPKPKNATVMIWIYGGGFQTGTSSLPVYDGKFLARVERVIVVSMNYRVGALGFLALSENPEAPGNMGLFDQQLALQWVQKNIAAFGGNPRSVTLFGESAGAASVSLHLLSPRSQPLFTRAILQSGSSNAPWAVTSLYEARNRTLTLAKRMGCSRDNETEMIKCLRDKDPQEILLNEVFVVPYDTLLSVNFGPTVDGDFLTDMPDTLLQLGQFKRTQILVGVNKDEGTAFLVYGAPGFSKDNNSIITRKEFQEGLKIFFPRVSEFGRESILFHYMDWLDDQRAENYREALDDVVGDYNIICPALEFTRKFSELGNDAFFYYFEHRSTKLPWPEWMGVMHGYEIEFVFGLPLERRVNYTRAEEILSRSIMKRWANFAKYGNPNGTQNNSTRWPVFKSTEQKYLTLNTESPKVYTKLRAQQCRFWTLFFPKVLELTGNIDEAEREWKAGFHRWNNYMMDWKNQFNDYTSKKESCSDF

[3] = Selectivity index, ratio of IC50 for equine serum BuChE to IC50 for electric eel AChE
[4] = molecular target: T1, Amine oxidase [flavin-containing] B (Homo sapiens, UniProt P27338); test: Inhibition of recombinant human MAO-B assessed as reduction in H2O2 production using p-tyramine as substrate preincubated for 15 mins followed by substrate addition by Amplex red reagent based fluorescence assay
T1 sequence (P27338 whole entry): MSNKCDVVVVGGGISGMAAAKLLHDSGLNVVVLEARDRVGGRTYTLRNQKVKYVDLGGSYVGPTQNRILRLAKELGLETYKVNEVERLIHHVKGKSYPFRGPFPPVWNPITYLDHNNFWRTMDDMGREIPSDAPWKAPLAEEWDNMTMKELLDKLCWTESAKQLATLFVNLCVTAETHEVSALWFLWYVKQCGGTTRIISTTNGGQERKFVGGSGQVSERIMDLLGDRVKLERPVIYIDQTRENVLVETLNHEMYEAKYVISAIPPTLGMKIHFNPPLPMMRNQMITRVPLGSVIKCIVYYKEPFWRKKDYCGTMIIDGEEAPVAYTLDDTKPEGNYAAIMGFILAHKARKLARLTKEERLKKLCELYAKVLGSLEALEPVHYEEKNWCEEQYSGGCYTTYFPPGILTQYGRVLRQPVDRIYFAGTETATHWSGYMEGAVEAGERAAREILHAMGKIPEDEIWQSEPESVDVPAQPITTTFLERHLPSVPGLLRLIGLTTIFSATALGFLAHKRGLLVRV
How it was run: (§1)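 Human MAO-A or MAO-B, each set to the same control reaction velocity. Preincubated with compound 15 min at 37°C in the dark, in sodium phosphate buffer with DMSO. Then 200 μM Amplex Red (final) added with 1 U/mL HRP and 1 mM p-tyramine. Run in triplicate, mean ± SD.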

[5] = organism: Homo sapiens; test: Selectivity index, ratio of IC50 for recombinant human MAO-A to IC50 for recombinant human MAO-B
[6] = molecular target: T2, Amine oxidase [flavin-containing] A (Homo sapiens, UniProt P21397); test: Inhibition of recombinant human MAO-A assessed as reduction in H2O2 production at 100 uM using p-tyramine as substrate preincubated for 15 mins followed by substrate addition by Amplex red reagent based fluorescence assay
T2 sequence (P21397 whole entry): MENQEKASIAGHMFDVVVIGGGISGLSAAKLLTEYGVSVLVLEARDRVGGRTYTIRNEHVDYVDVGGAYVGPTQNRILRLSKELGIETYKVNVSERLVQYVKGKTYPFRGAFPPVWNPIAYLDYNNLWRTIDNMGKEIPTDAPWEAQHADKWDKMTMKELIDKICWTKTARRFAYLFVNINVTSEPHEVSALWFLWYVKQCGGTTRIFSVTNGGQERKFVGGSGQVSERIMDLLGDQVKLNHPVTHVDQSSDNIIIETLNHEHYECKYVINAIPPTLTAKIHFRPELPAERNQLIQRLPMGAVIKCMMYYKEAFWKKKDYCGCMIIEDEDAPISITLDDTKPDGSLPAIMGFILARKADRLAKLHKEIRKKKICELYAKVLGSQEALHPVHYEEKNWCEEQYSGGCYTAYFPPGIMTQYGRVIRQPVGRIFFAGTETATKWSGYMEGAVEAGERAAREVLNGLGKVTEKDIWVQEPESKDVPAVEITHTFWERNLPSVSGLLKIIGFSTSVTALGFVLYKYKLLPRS
How it was run: as §1, with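 “p-tyramine. Resorufin fluorescence read at 37°C (ex 545/em 590 nm), background from enzyme-free wells subtracted.” for “p-tyramine.”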

[7] = molecular target: T2, Amine oxidase [flavin-containing] A; test: Inhibition of recombinant human MAO-A assessed as reduction in H2O2 production using p-tyramine as substrate preincubated for 15 mins followed by substrate addition by Amplex red reagent based fluorescence assay

Chain of Acetylcholinesterase (O42275 whole entry): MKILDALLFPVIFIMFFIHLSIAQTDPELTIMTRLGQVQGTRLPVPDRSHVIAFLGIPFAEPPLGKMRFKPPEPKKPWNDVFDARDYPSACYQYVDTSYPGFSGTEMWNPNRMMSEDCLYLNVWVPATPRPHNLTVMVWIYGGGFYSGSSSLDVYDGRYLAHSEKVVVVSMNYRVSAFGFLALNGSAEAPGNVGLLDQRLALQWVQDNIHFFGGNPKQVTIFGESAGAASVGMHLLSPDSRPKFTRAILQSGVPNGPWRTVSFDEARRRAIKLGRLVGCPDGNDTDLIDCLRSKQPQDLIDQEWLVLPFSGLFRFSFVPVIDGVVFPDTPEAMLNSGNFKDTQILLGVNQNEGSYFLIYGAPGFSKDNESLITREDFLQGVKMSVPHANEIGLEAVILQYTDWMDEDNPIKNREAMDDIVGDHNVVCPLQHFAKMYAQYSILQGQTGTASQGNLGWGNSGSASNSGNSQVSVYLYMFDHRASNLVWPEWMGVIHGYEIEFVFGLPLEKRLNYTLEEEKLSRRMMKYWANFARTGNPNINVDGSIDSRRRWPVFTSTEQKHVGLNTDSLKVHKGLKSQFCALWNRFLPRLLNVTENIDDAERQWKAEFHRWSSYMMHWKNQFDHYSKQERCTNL

| SMILES | IC50 [1] [µM] | IC50 [2] [µM] | Ratio IC50 [3] | IC50 [4] [µM] | Ratio IC50 [5] | inhibition (INH) [6] | IC50 [7] [µM] |
| --- | --- | --- | --- | --- | --- | --- | --- |
| CN1CCN(CCCCCCOc2ccc(/C=C3\COc4ccccc4C3=O)cc2)CC1 | 32.3 | 27.3 | 0.843 | 6.24 | > 16.1 | Not Active |  |
| CN(C)CCCCCCOc1ccc(/C=C2\COc3ccccc3C2=O)cc1 | 12.8 | 9.12 | 0.712 | 3.22 | 12.1 |  | 39.1 |
| CCN(CC)CCOc1ccccc1/C=C1\COc2ccccc2C1=O | 65.3 | 11.5 | 0.176 | 43.8 | > 2.64 | Not Active |  |
| CCN(CC)CCCOc1cccc(/C=C2\COc3ccccc3C2=O)c1 | 14.1 | 1.03 | 0.0732 | 18.2 | 3.55 |  | 64.7 |
| CCN(CC)CCCOc1ccc(/C=C2\COc3ccccc3C2=O)cc1 | 3.2 | 8.27 | 2.58 | 0.166 | 379 |  | 62.9 |
| CCN(CCOc1ccc(/C=C2\COc3ccccc3C2=O)cc1)Cc1ccccc1 | 1.29 | 49.4 | 38.3 | 4.29 | > 23.3 | Not Active |  |
| CN1CCN(CCCOc2ccc(/C=C3\COc4ccccc4C3=O)cc2)CC1 | 10.1 | 15.4 | 1.53 | 22.7 | > 4.41 | Not Active |  |
| CN(C)CCCOc1ccccc1/C=C1\COc2ccccc2C1=O | 75.1 | 8.74 | 0.116 | > 100 | > 1 | Not Active |  |
| CN(CCCOc1ccc(/C=C2\COc3ccccc3C2=O)cc1)Cc1ccccc1 | 52.3 | 19.3 | 0.369 | 0.88 | > 114 | Not Active |  |
| CCN(CCCOc1ccc(/C=C2\COc3ccccc3C2=O)cc1)Cc1ccccc1 | 29.4 | 17.2 | 0.583 | 1.59 |  |  |  |
| CN(C)CCOc1ccccc1/C=C1\COc2ccccc2C1=O | 65.3 | 10 | 0.154 | > 100 | > 1 | Not Active |  |
| CN(C)CCCCOc1ccc(/C=C2\COc3ccccc3C2=O)cc1 | 12.3 | 18.9 | 1.54 | 0.756 | > 132 | Not Active |  |
| CN1CCN(CCCCOc2ccc(/C=C3\COc4ccccc4C3=O)cc2)CC1 | 13 | 10.4 | 0.799 | 16.4 | > 6.1 | Not Active |  |
| CCN(CCCCCCOc1ccc(/C=C2\COc3ccccc3C2=O)cc1)Cc1ccccc1 | 17 | 40 | 2.36 | > 100 | > 1 | Not Active |  |
| CN(C)CCCOc1ccc(/C=C2\COc3ccccc3C2=O)cc1 | 5.21 | 20.3 | 3.9 | 0.0438 | > 2280 | Not Active |  |
| O=C1/C(=C/c2ccc(OCCN3CCN(Cc4ccccc4)CC3)cc2)COc2ccccc21 | 21 | 31.5 | 1.5 | 97.5 | > 1.03 | Not Active |  |
| CN(CCOc1ccc(/C=C2\COc3ccccc3C2=O)cc1)Cc1ccccc1 | 19.3 | 41.5 | 2.14 | 2.28 | > 43.8 | Not Active |  |
